# Measured values published in ChEMBL document CHEMBL1681772 (Bioorg Med Chem, 2011).
# Molecular target: T1, Prostaglandin G/H synthase 1 (Ovis aries, UniProt P05979)
# T1 sequence (P05979 whole entry): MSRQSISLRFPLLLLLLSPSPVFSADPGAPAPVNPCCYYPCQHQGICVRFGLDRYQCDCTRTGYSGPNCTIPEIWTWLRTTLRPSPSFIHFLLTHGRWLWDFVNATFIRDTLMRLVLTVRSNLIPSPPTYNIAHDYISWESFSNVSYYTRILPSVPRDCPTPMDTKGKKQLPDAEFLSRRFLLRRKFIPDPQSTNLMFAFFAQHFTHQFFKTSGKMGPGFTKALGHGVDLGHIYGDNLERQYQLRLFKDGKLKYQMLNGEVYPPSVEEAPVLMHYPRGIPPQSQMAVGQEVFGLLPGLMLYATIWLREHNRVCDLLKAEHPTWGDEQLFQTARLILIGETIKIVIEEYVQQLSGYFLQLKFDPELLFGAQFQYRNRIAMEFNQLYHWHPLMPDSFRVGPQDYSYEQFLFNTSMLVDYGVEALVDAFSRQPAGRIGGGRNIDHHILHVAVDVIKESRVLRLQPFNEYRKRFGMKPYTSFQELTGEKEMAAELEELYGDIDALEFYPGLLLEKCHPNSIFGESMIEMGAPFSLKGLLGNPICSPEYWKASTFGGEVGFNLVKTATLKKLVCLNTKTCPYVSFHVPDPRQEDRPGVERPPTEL
# Test: Inhibition of ovine COX1 assessed as PGF2alpha level by EIA
# Summary of the method: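 Ovine COX-1 with heme in 0.1 M Tris-HCl pH 8.0 (5 mM EDTA, 2 mM phenol); compound at […] (final), 2 min preincubation at 37 °C. Started with arachidonic acid (100 µM), stopped after 2 min with 1 M HCl. PGH2 reduced to PGF2α by stannous chloride and quantified by EIA (18 h, room temperature; Ellman's reagent, 410 nm). IC50 from percent inhibition, mean of two determinations.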
row,SMILES,IC50 [µM]
1,COC1(c2cccc(CN(c3ccccc3OCc3ccccc3)S(C)(=O)=O)c2)CCOCC1,> 100
2,COC1(c2cccc(CN(c3ccc(Cl)cc3OCc3ccccc3)S(C)(=O)=O)c2)CCOCC1,> 100
3,COC1(c2cccc(CN(c3cc(Cl)ccc3OCc3ccccc3)S(C)(=O)=O)c2)CCOCC1,> 100
4,COC1(c2cccc(CN(c3cc(C)ccc3OCc3ccccc3)S(C)(=O)=O)c2)CCOCC1,> 100
5,COC1(c2cccc(CNc3ccccc3OCc3ccccc3)c2)CCOCC1,> 100
6,COC1(c2cccc(CNc3cc(Cl)ccc3OCc3ccccc3)c2)CCOCC1,> 100
7,COC1(c2cccc(CNc3cc(C)ccc3OCc3ccccc3)c2)CCOCC1,> 100
8,COC1(c2cccc(CNc3ccc([N+](=O)[O-])cc3OCc3ccccc3)c2)CCOCC1,88.8
9,COC1(c2cccc(COc3ccccc3OCc3ccccc3)c2)CCOCC1,> 100
10,COC1(c2cccc(COc3ccc(Cl)cc3OCc3ccccc3)c2)CCOCC1,> 100
11,COC1(c2cccc(COc3ccc(Br)cc3OCc3ccccc3)c2)CCOCC1,> 100
12,CCOC(=O)c1ccc(OCc2cccc(C3(OC)CCOCC3)c2)c(OCc2ccccc2)c1,44.2

# These reach a lower IC50. Values come first.
row,IC50 [µM],SMILES
1,14.8,COC1(c2cccc(CS(=O)(=O)Nc3ccccc3OCc3ccccc3)c2)CCOCC1
2,24.4,COC1(c2cccc(CS(=O)(=O)Nc3ccc(Cl)cc3OCc3ccccc3)c2)CCOCC1
3,15.6,COC1(c2cccc(CS(=O)(=O)Nc3cc(Cl)ccc3OCc3ccccc3)c2)CCOCC1
4,16.5,COC1(c2cccc(CS(=O)(=O)Nc3cc(C)ccc3OCc3ccccc3)c2)CCOCC1
5,7.9,COC1(c2cccc(CS(=O)(=O)Nc3ccc([N+](=O)[O-])cc3OCc3ccccc3)c2)CCOCC1
6,11.6,CCOC(=O)c1ccc(OCc2ccccc2)c(NS(=O)(=O)Cc2cccc(C3(OC)CCOCC3)c2)c1
7,13.5,COC1(c2cccc(CN(c3ccc([N+](=O)[O-])cc3OCc3ccccc3)S(C)(=O)=O)c2)CCOCC1
8,34.6,COC1(c2cccc(CNc3ccc(Cl)cc3OCc3ccccc3)c2)CCOCC1
9,6.2,CS(=O)(=O)Nc1ccc([N+](=O)[O-])cc1Oc1ccccc1 [NIMESULIDE]
